In ChEMBL document CHEMBL3603756, “Synthesis and apoptotic activity of new pyrazole derivatives in cancer cell lines” (2015):
The source made the active and inactive calls. No cut-off for these calls is given here.

Assays:
THP-1 [1] = test: Cytotoxicity against human THP1 cells assessed as cell viability at 12.5 ug/ml incubated for 24 hrs by MTS assay; assay type: functional; conditions: THP-1, 24 h, read-out: Activity
Summary of the method: (§1)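 Cells were held at 37 °C, 5% CO2 in humid air. HEp-2 (5 x 10³/well) and HCT-8 (7 x 10³/well) grew in DMEM + 10% heat-inactivated FBS and got compound (binary dilutions) 24 h after seeding. THP-1 (5 x 10³ cells, RPMI-1640 + 10% FBS) were added directly to the dilutions. Exposure lasted 24 h. MTS (CellTiter 96 AQueous One) read-out was absorbance at 490 nm.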

THP-1 [2] = test: Cytotoxicity against human THP1 cells assessed as cell viability at 25 ug/ml incubated for 24 hrs by MTS assay; assay type: functional; conditions: THP-1, 24 h, read-out: Activity; summary of the method: as §1
THP-1 [3] = test: Cytotoxicity against human THP1 cells assessed as cell viability at 50 ug/ml incubated for 24 hrs by MTS assay; assay type: functional; conditions: THP-1, 24 h, read-out: Activity; summary of the method: as §1
[4] = Cytotoxicity against human HCT8 cells assessed as cell viability at 12.5 ug/ml incubated for 24 hrs by MTS assay; assay type: functional; conditions: HCT-8, 24 h, read-out: Activity; summary of the method: as §1
[5] = Cytotoxicity against human HCT8 cells assessed as cell viability at 25 ug/ml incubated for 24 hrs by MTS assay; assay type: functional; conditions: HCT-8, 24 h, read-out: Activity; summary of the method: as §1
[6] = Cytotoxicity against human HCT8 cells assessed as cell viability at 50 ug/ml incubated for 24 hrs by MTS assay; assay type: functional; conditions: HCT-8, 24 h, read-out: Activity; summary of the method: as §1
[7] = Cytotoxicity against human Hep2 cells assessed as cell viability at 12.5 ug/ml incubated for 24 hrs by MTS assay; assay type: functional; conditions: HEp-2, 24 h, read-out: Activity; summary of the method: as §1
[8] = Cytotoxicity against human Hep2 cells assessed as cell viability at 25 ug/ml incubated for 24 hrs by MTS assay; assay type: functional; conditions: HEp-2, 24 h, read-out: Activity; summary of the method: as §1
[9] = Cytotoxicity against human Hep2 cells assessed as cell viability at 50 ug/ml incubated for 24 hrs by MTS assay; assay type: functional; conditions: HEp-2, 24 h, read-out: Activity; summary of the method: as §1
HCT-8 [10] = test: Induction of apoptosis in human HCT8 cells assessed necrosis level at 50 ug/ml incubated for 24 hrs by annexin V-FITC and propidium iodide staining based flow cytometry (reference value: 1.12%); assay type: functional
HCT-8 [11] = test: Induction of apoptosis in human HCT8 cells assessed early apoptosis level at 50 ug/ml incubated for 24 hrs by annexin V-FITC and propidium iodide staining based flow cytometry (reference value: 0.75%); assay type: functional
HCT-8 [12] = test: Induction of apoptosis in human HCT8 cells assessed late apoptosis level at 50 ug/ml incubated for 24 hrs by annexin V-FITC and propidium iodide staining based flow cytometry (reference value: 4.8%); assay type: functional
HCT-8 [13] = test: Induction of apoptosis in human HCT8 cells assessed viable cells level at 50 ug/ml incubated for 24 hrs by annexin V-FITC and propidium iodide staining based flow cytometry (reference value: 93.3%); assay type: functional
HEp-2 [14] = test: Increase in TRAIL-R2 protein expression in human Hep2 cells at 50 ug/ml incubated for 24 hrs by protein array method; assay type: functional, cell-based
HEp-2 [15] = test: Increase in TRAIL-R1 protein expression in human Hep2 cells at 50 ug/ml incubated for 24 hrs by protein array method; assay type: functional, cell-based
HEp-2 [16] = test: Increase in FADD protein expression in human Hep2 cells at 50 ug/ml incubated for 24 hrs by protein array method; assay type: functional, cell-based
HEp-2 [17] = test: Increase in Fas/TNFRSF6 protein expression in human Hep2 cells at 50 ug/ml incubated for 24 hrs by protein array method; assay type: functional, cell-based
HEp-2 [18] = test: Increase in caspase-8 levels in human Hep2 cells at 50 ug/ml incubated for 24 hrs by protein array method; assay type: functional, cell-based
HEp-2 [19] = test: Reduction in pro-caspase-3 levels in human Hep2 cells at 50 ug/ml incubated for 24 hrs by protein array method; assay type: functional, cell-based
HEp-2 [20] = test: Increase in cleaved-caspase-3 levels in human Hep2 cells at 50 ug/ml incubated for 24 hrs by protein array method; assay type: functional, cell-based
HEp-2 [21] = test: Reduction in XIAP levels in human Hep2 cells at 50 ug/ml incubated for 24 hrs by protein array method; assay type: functional, cell-based
HEp-2 [22] = test: Reduction in c-IAP1 levels in human Hep2 cells at 50 ug/ml incubated for 24 hrs by protein array method; assay type: functional, cell-based
HEp-2 [23] = test: Reduction in c-IAP2 levels in human Hep2 cells at 50 ug/ml incubated for 24 hrs by protein array method; assay type: functional, cell-based
HEp-2 [24] = test: Reduction in livin protein levels in human Hep2 cells at 50 ug/ml incubated for 24 hrs by protein array method; assay type: functional, cell-based
HEp-2 [25] = test: Reduction in survivin protein levels in human Hep2 cells at 50 ug/ml incubated for 24 hrs by protein array method; assay type: functional, cell-based
HEp-2 [26] = test: Reduction in HSP27 protein levels in human Hep2 cells at 50 ug/ml incubated for 24 hrs by protein array method; assay type: functional, cell-based
HEp-2 [27] = test: Reduction in HSP70 protein levels in human Hep2 cells at 50 ug/ml incubated for 24 hrs by protein array method; assay type: functional, cell-based
HEp-2 [28] = test: Induction of apoptosis in human Hep2 cells assessed as increase in p53 S15/S46/S392 phosphorylation level at 50 ug/ml incubated for 24 hrs by protein array method; assay type: functional, cell-based
HEp-2 [29] = test: Induction of cell cycle arrest in human Hep2 cells assessed accumulation at G2/M phase incubated for 24 hrs by propidium iodide staining based flow cytometry; assay type: functional
HEp-2 [30] = test: Induction of cell cycle arrest in human Hep2 cells assessed accumulation at G0/G1 phase at 10 ug/ml incubated for 24 hrs by propidium iodide staining based flow cytometry (reference value: 74.51%); assay type: functional
HEp-2 [31] = test: Induction of cell cycle arrest in human Hep2 cells assessed accumulation at G0/G1 phase at 50 ug/ml incubated for 24 hrs by propidium iodide staining based flow cytometry (reference value: 74.51%); assay type: functional
HEp-2 [32] = test: Induction of cell cycle arrest in human Hep2 cells assessed accumulation at S phase at 10 ug/ml incubated for 24 hrs by propidium iodide staining based flow cytometry (reference value: 21.06%); assay type: functional
HEp-2 [33] = test: Induction of cell cycle arrest in human Hep2 cells assessed accumulation at S phase at 50 ug/ml incubated for 24 hrs by propidium iodide staining based flow cytometry (reference value: 21.06%); assay type: functional
HEp-2 [34] = test: Induction of cell cycle arrest in human Hep2 cells assessed accumulation at G2/M phase at 10 ug/ml incubated for 24 hrs by propidium iodide staining based flow cytometry (reference value: 7.82%); assay type: functional
HEp-2 [35] = test: Induction of cell cycle arrest in human Hep2 cells assessed accumulation at G2/M phase at 50 ug/ml incubated for 24 hrs by propidium iodide staining based flow cytometry (reference value: 7.82%); assay type: functional
[36] = Reduction in PRKAA1 gene expression in human Hep2 cells at 10 ug/ml incubated for 24 hrs by real-time PCR method; assay type: functional, cell-based; conditions: HEp-2
Summary of the method: (§2)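 HEp-2 cells were treated 24 h at 10 or 50 µg/mL. Total RNA was extracted with Trizol, and 2 µg was reverse-transcribed. 50 ng cDNA went into TaqMan real-time PCR with beta-actin as endogenous control. Relative expression was calculated by the ∆∆CT method. Each experiment was run three times.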

[37] = Reduction in PRKAA1 gene expression in human Hep2 cells at 50 ug/ml incubated for 24 hrs by real-time PCR method; assay type: functional, cell-based; conditions: HEp-2; summary of the method: as §2
[38] = Reduction in PRKAA2 gene expression in human Hep2 cells at 10 ug/ml incubated for 24 hrs by real-time PCR method; assay type: functional, cell-based; conditions: HEp-2; summary of the method: as §2
[39] = Reduction in PRKAA2 gene expression in human Hep2 cells at 50 ug/ml incubated for 24 hrs by real-time PCR method; assay type: functional, cell-based; conditions: HEp-2; summary of the method: as §2
HEp-2 [40] = test: Increase in PRKAA1 gene expression in human Hep2 cells at 50 ug/ml incubated for 24 hrs by real-time PCR method; assay type: functional, cell-based; summary of the method: as §2
HEp-2 [41] = test: Increase in PRKAA2 gene expression in human Hep2 cells at 50 ug/ml incubated for 24 hrs by real-time PCR method; assay type: functional, cell-based; summary of the method: as §2
HEp-2 [42] = test: Increase in cyclin B gene expression in human Hep2 cells at 50 ug/ml incubated for 24 hrs by real-time PCR method; assay type: functional, cell-based; summary of the method: as §2
HEp-2 [43] = test: Increase in cyclin B gene expression in human Hep2 cells at 10 ug/ml incubated for 24 hrs by real-time PCR method; assay type: functional, cell-based; summary of the method: as §2

## Cn1cc(C(=O)/N=C2\SCC(C)(O)N2c2ccc(I)cc2)cn1 (stereo not given)
THP-1 [1]
  viability at 12.5 µg/mL: 97%
THP-1 [2]
  viability at 25 µg/mL: 84.1%
THP-1 [3]
  viability at 50 µg/mL: 38.4%
[4]
  viability at 12.5 µg/mL: 100%
[5]
  viability at 25 µg/mL: 100%
[6]
  viability at 50 µg/mL: 90.2%
[7]
  viability at 12.5 µg/mL: 100%
[8]
  viability at 25 µg/mL: 100%
[9]
  viability at 50 µg/mL: 89%
HCT-8 [10]
  Activity: 1.44%
HCT-8 [11]
  Activity: 4.96%
HCT-8 [12]
  Activity: 3.37%
HCT-8 [13]
  Activity: 90.2%
HEp-2 [14]
  Activity: Active
HEp-2 [15]
  Activity: Active
HEp-2 [16]
  Activity: Active
HEp-2 [17]
  Activity: Active
HEp-2 [18]
  Activity: Active
HEp-2 [19]
  Activity: Active
HEp-2 [20]
  Activity: Active
HEp-2 [21]
  Activity: Active
HEp-2 [22]
  Activity: Active
HEp-2 [23]
  Activity: Active
HEp-2 [24]
  Activity: Active
HEp-2 [25]
  Activity: Active
HEp-2 [26]
  Activity: Active
HEp-2 [27]
  Activity: Active
HEp-2 [28]
  Activity: Active
HEp-2 [29]
  Activity: Dose-dependent effect
HEp-2 [30]
  Activity: 74.73%
HEp-2 [31]
  Activity: 43.62%
HEp-2 [32]
  Activity: 17.85%
HEp-2 [33]
  Activity: 27.01%
HEp-2 [34]
  Activity: 14.92%
HEp-2 [35]
  Activity: 33.4%
[36]
  Activity: Active
[37]
  Activity: Active
[38]
  Activity: Active
[39]
  Activity: Active

## Cn1cc(C(=O)NC(=S)Nc2cccc(Br)c2)cn1
THP-1 [1]
  viability at 12.5 µg/mL: 77%
THP-1 [2]
  viability at 25 µg/mL: 55.8%
THP-1 [3]
  viability at 50 µg/mL: 32%
[4]
  viability at 12.5 µg/mL: 94%
[5]
  viability at 25 µg/mL: 89.8%
[6]
  viability at 50 µg/mL: 78.2%
[7]
  viability at 12.5 µg/mL: 100%
[8]
  viability at 25 µg/mL: 82%
[9]
  viability at 50 µg/mL: 70%
HCT-8 [10]
  Activity: 7.58%
HCT-8 [11]
  Activity: 7.07%
HCT-8 [12]
  Activity: 7.11%
HCT-8 [13]
  Activity: 78.2%
HEp-2 [14]
  Activity: Active
HEp-2 [15]
  Activity: Active
HEp-2 [16]
  Activity: Active
HEp-2 [17]
  Activity: Active
HEp-2 [18]
  Activity: Active
HEp-2 [19]
  Activity: Active
HEp-2 [20]
  Activity: Active
HEp-2 [21]
  Activity: Active
HEp-2 [22]
  Activity: Active
HEp-2 [23]
  Activity: Active
HEp-2 [24]
  Activity: Active
HEp-2 [25]
  Activity: Active
HEp-2 [26]
  Activity: Active
HEp-2 [27]
  Activity: Active
HEp-2 [28]
  Activity: Active
HEp-2 [29]
  Activity: Dose-dependent effect
HEp-2 [30]
  Activity: 66.12%
HEp-2 [31]
  Activity: 15.4%
HEp-2 [32]
  Activity: 20.85%
HEp-2 [33]
  Activity: 34.7%
HEp-2 [34]
  Activity: 18.43%
HEp-2 [35]
  Activity: 52.33%
[36]
  Activity: Active
[38]
  Activity: Active
HEp-2 [40]
  Activity: Active
HEp-2 [41]
  Activity: Active
HEp-2 [42]
  Activity: Active
HEp-2 [43]
  Activity: Active
